From ChEMBL document CHEMBL2401626 (J Med Chem, 2013)
The source made the active and inactive calls. No cut-off for these calls is given here.

Legend:
[1] = biological target: T1, Amyloid-beta precursor protein (Homo sapiens, UniProt P05067); test: Induction of disaggregation of Cu2+-induced amyloid beta (1 to 42) fibril (unknown origin) at 50 uM after 24 hrs by thioflavin T fluorescence assay relative to control
How it was run: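 Aβ1−42 (25 μM final) in 20 μM HEPES pH 6.6, 150 μM NaCl, preincubated with Cu2+ (25 μM) for 24 h at 37 °C. Compound (50 μM final) then added for another 24 h at 37 °C. Sample diluted into 50 mM glycine−NaOH pH 8.0 with 5 μM ThT; fluorescence read after 5 min at ex 450/em 485 nm.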

[2] = biological target: T1, Amyloid-beta precursor protein; test: Induction of disaggregation of self-mediated amyloid beta (1 to 42) fibril (unknown origin) at 25 uM after 24 hrs by transmission electron microscopic analysis
[3] = biological target: T1, Amyloid-beta precursor protein; test: Induction of disaggregation of self-mediated amyloid beta (1 to 42) fibril (unknown origin) at 25 uM after 24 hrs by thioflavin T fluorescence assay relative to control
[4] = biological target: T1, Amyloid-beta precursor protein; test: Inhibition of Cu2+-induced amyloid beta (1 to 42) aggregation (unknown origin) at 50 uM after 24 hrs by thioflavin T fluorescence assay relative to untreated control
How it was run: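 Aβ1−42 (25 μM final) in 20 μM HEPES pH 6.6, 150 μM NaCl, with Cu2+ (25 μM final) and compound (50 μM final). Incubated at 37 °C for 24 h, then diluted into 50 mM glycine−NaOH pH 8.0 with 5 μM ThT. Fluorescence read at ex 450/em 485 nm after 5 min; inhibition calculated as (1 − IFi/IFc) × 100 after background subtraction.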

[5] = biological target: T1, Amyloid-beta precursor protein; details: at 20 µM
[6] = Antioxidant activity assessed as trolox equivalent of AAPH radical scavenging activity at 10 uM preincubated for 10 mins followed by AAPH challenge measured every min for 120 mins by ORAC-FL assay; type: functional
How it was run: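 Test compound and fluorescein (70 nM final) in 75 mM phosphate buffer pH 7.4, preincubated 10 min at 37 °C, then AAPH (40 mM solution) added. Fluorescence read every minute for 120 min (ex 485/em 520 nm). Curves normalized to buffer blank. […] Triplicate wells, at least three independent runs.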

[7] = biological target: T1, Amyloid-beta precursor protein
Acetylcholinesterase = Acetylcholinesterase (Electrophorus electricus, UniProt O42275); test: Inhibition of electric eel AChE using acetylthiocholine chloride as substrate preincubated for 15 mins followed by substrate addition measured every 1 min by Ellman's method
Sequence of Acetylcholinesterase (O42275 whole entry): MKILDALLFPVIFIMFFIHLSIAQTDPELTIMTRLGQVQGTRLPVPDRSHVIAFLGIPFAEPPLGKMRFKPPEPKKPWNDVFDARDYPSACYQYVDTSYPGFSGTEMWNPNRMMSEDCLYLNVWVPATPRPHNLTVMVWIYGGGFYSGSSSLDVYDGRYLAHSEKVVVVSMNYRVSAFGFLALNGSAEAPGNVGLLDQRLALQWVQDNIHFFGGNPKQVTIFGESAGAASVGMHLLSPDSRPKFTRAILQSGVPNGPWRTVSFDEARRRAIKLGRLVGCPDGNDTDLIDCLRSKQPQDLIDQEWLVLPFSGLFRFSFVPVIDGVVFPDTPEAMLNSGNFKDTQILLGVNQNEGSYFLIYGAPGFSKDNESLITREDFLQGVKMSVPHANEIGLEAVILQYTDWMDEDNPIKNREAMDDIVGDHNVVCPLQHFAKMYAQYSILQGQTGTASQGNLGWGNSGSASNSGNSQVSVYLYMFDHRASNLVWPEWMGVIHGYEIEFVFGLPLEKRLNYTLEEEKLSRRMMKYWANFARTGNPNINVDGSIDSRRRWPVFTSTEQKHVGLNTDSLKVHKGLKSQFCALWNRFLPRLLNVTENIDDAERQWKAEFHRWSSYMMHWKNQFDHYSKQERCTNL
How it was run: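 Ellman method in 0.1 M potassium phosphate buffer, pH 8.0, 1 mL assay containing DTNB and thiocholine substrate (each 50 μL of 0.01 M stock). Enzyme (AChE stock 2.0 units/mL) preincubated with compound 15 min at 37 °C, then substrate added. A412 read at 1 min intervals at 37 °C. Each concentration in triplicate. IC50 from at least three experiments.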

SH-SY5Y = test: Antioxidant activity in human SH-SY5Y cells assessed as decrease in t-BuOOH-induced intracellular ROS production at 2.5 to 10 uM incubated for 24 hrs prior to t-BuOOH challenge measured after 30 mins by DCFHDA-based fluorescence assay; type: functional, cell-based
How it was run: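 SH-SY5Y cells (DMEM, 10% FCS, 37 °C, 5% CO2) seeded 1 × 10^4/well and grown 24 h. Compound added for 24 h; Trolox control at 5, 10, 20 μM. Cells are then washed, loaded with 5 μM DCFH-DA in PBS for 30 min, and challenged with 0.1 mM t-BuOOH for 30 min. Fluorescence read at ex 485/em 535 nm. Result is % of control by formula; three independent experiments in sextuplicate.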

[8] = biological target: T1, Amyloid-beta precursor protein; test: Induction of disaggregation of Cu2+-induced amyloid beta (1 to 42) fibril (unknown origin) at 50 uM after 24 hrs by transmission electron microscopic analysis
How it was run: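 Cu2+-induced fibrils formed from Aβ1−42 (25 μM) with Cu2+ (25 μM) at 37 °C for 24 h in HEPES pH 6.6/NaCl, then treated with compound (50 μM) at 37 °C for 24 h. Aliquots placed on carbon-coated grid for 2 min, stained with 1% uranyl acetate for 2 min, and imaged by TEM.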

[9] = biological target: T1, Amyloid-beta precursor protein; test: Inhibition of Cu2+-induced amyloid beta (1 to 42) aggregation (unknown origin) at 50 uM after 24 hrs by transmission electron microscopic analysis
How it was run: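 Aβ1−42 (25 μM) with Cu2+ (25 μM) and compound (50 μM) in HEPES pH 6.6/150 μM NaCl, incubated at 37 °C for 24 h. Aliquots put on carbon-coated grid for 2 min, stained with 1% uranyl acetate for 2 min, and imaged by TEM.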

[10] = Metal chelating activity of the compound assessed as Cu2+ complex formation by Job's method; type: functional
How it was run: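 Job's method: solutions held at constant total compound + CuSO4 concentration with varied mole fraction, in ethanol/HEPES buffer pH 7.4. UV absorbance change plotted against mole fraction; stoichiometry taken from the intersection of the straight lines.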

[11] = Metal chelating activity of the compound assessed as Fe3+ complex formation at 20 uM after 30 mins by UV-vis spectrometry; type: functional
[12] = Metal chelating activity of the compound assessed as Zn2+ complex formation at 20 uM after 30 mins by UV-vis spectrometry; type: functional
How it was run: (§1)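 Absorption spectra of compound (20 μM final) alone or with metal salt (40 μM final; CuSO4, FeSO4 or ZnCl2) after 30 min in 20% ethanol/buffer (20 mM HEPES, 150 mM NaCl, pH 7.4). Recorded at room temperature by UV−vis.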

[13] = Metal chelating activity of the compound assessed as Fe2+ complex formation at 20 uM after 30 mins by UV-vis spectrometry; type: functional; how it was run: as §1
[14] = Metal chelating activity of the compound assessed as Cu2+ complex formation at 20 uM after 30 mins by UV-vis spectrometry; type: functional; how it was run: as §1
[15] = biological target: T1, Amyloid-beta precursor protein; test: Inhibition of amyloid beta (1 to 42) fibril formation (unknown origin) at 20 uM after 24 hrs by transmission electron microscopic analysis
How it was run: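 Aβ1−42 (25 μM) incubated with compound (20 μM) at 37 °C for 24 h in 10 mM phosphate pH 7.4. Grid loaded for 2 min, stained with 1% uranyl acetate for 2 min, and imaged by TEM.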

[16] = Permeability of the compound at 100 ug/mL after 10 hrs by PAMPA; type: ADME; details: read-out: permeability
How it was run: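 PAMPA-BBB: filter coated with porcine brain lipid in dodecane (20 mg/mL); acceptor is PBS/EtOH 7:3. Compound taken from 5 mg/mL DMSO stock and diluted to 100 μg/mL final in PBS/EtOH, then incubated 10 h at 25 °C. Acceptor concentration measured by UV at five wavelengths, four wells, at least three runs; Pe calculated by equation.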

T1 sequence (P05067 whole entry): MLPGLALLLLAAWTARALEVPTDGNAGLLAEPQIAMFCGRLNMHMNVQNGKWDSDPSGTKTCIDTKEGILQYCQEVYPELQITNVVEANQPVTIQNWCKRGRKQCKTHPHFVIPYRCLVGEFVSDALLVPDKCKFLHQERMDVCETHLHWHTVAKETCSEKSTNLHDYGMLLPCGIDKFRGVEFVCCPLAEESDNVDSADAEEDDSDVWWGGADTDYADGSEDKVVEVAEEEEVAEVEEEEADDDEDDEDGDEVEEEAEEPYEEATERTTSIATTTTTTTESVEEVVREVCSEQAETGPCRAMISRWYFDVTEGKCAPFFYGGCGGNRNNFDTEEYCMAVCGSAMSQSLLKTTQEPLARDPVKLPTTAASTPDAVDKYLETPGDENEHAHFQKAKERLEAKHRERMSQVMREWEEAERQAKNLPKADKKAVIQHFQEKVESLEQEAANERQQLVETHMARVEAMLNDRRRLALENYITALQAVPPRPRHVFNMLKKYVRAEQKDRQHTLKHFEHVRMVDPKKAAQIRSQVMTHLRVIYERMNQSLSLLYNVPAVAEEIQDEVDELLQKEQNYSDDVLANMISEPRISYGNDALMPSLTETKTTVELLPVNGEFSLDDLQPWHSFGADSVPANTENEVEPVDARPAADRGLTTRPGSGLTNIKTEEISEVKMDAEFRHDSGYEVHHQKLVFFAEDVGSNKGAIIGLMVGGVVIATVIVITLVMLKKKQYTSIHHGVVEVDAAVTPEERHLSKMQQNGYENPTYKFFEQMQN

Row | SMILES | inhibition [5] | Activity [6] | IC50 [7] | other results
1 | Oc1ccc(/C=C/c2cc(O)cc(O)c2)cc1 | 69.7% |  |  | Activity [1]: 86.4%; Activity [2]: Active; Activity [3]: 61%; inhibition [4]: 78.9%
2 | O=[N+]([O-])c1ccc(O)c(CNc2ccc(/C=C/c3cc(O)cc(O)c3)cc2)c1 | 71.5% | 4.23 equiv | 7.06 µM | 
3 | COc1cc(/C=C/c2ccc(NCc3cc[nH]c3)cc2)cc(OC)c1 | 13.6% | 3.51 equiv |  | 
4 | CN(C)c1ccc(/C=C/c2ccc(NCc3cc(N(C)C)ccc3O)cc2)cc1 | 69.1% | 3.86 equiv | 10.7 µM | 
5 | CCCNc1ccc(O)c(CNc2ccc(/C=C/c3cc(OC)cc(OC)c3)cc2)c1 | 62.5% | 2.91 equiv | 13.1 µM | 
6 | COc1ccc(/C=C/c2ccc(NCc3cc(N(C)C)ccc3O)cc2)cc1 | 71.2% | 2.37 equiv | 12.2 µM | 
7 | Oc1cc(O)cc(/C=C/c2ccc(NCc3cccc(O)c3O)cc2)c1 | 78.8% | 3.26 equiv | 7.87 µM | 
8 | COc1cc(/C=C/c2ccc(NCc3cc(NC(C)C)ccc3O)cc2)cc(OC)c1 | 50.2% | 2.73 equiv | 18.4 µM | 
9 | C#CCN[C@@H]1CCc2ccc(OC(=O)N(C)CC)cc21 [LADOSTIGIL] |  |  |  | IC50 (Acetylcholinesterase): 50 µM
10 | COc1cc(/C=C/c2ccc(NCc3cc(Cl)ccc3O)cc2)cc(OC)c1 | 31.3% | 4.12 equiv |  | 
11 | COc1cc(/C=C/c2ccc(NCc3ccccc3O)cc2)cc(OC)c1 | 20.7% | 3.67 equiv |  | 
12 | Oc1cc(O)cc(/C=C/c2ccc(NCc3ccccc3O)cc2)c1 | 68.1% | 6.27 equiv | 10.2 µM | 
13 | COc1cc(/C=C/c2ccc(NCc3ccc(OC)cc3O)cc2)cc(OC)c1 | 3.98% | 3.32 equiv |  | 
14 | COc1cc(/C=C/c2ccc(NCc3cc(NCC(C)C)ccc3O)cc2)cc(OC)c1 | 67% | 4.51 equiv | 10.3 µM | 
15 | COc1cc(/C=C/c2ccc(NCc3ccccc3N(C)C)cc2)cc(OC)c1 | 7.17% | 5.87 equiv |  | 
16 | CN(C)c1ccc(O)c(CNc2ccc(/C=C/c3cc(O)cc(O)c3)cc2)c1 | 78.1% | 4.7 equiv |  | Activity (SH-SY5Y): Active; Activity [8]: Active; Activity [1]: 85.9%; Activity [2]: Active; Activity [3]: 82%; inhibition [9]: Active; inhibition [4]: 94.2%; Activity [10]: Active; Activity [11]: Active; Activity [12]: Active; Activity [13]: Active; Activity [14]: Active; inhibition [15]: Active
17 | CN(C)c1ccccc1CNc1ccc(/C=C/c2cc(O)cc(O)c2)cc1 | 62.4% | 3.57 equiv | 14.2 µM | 
18 | COc1cc(/C=C/c2ccc(NCc3ccccc3OC)cc2)cc(OC)c1 | 6.9% | 3.67 equiv |  | 
19 | CN(C)c1ccc(O)c(CNc2ccc(/C=C/c3cc(O)cc(O)c3)cc2)c1.Cl |  |  |  | Papp at 10 h, 100 ug/mL [16]: 2.55 ×10⁻⁶ cm/s
20 | COc1cc(/C=C/c2ccc(NCc3c[nH]c4ccccc34)cc2)cc(OC)c1 | 24.1% | 3.67 equiv |  | 
21 | Oc1c(I)cc(Cl)c2cccnc12 | 37.8% |  |  | Activity [1]: 41%; Activity [2]: Active; Activity [3]: 16.5%; inhibition [4]: 70.9%
22 | COc1cc(/C=C/c2ccc(NCc3cc(N(C)C)ccc3O)cc2)cc(OC)c1.Cl |  |  |  | Papp at 10 h, 100 ug/mL [16]: 7.13 ×10⁻⁶ cm/s
23 | COc1cc(/C=C/c2ccc(NCc3cccc(OC)c3O)cc2)cc(OC)c1 | 18.1% | 4.54 equiv |  | 
24 | COc1cc(/C=C/c2ccc(NCc3cc(N(C)C)ccc3O)cc2)cc(OC)c1 | 79.5% | 4.72 equiv |  | Activity (SH-SY5Y): Active; Activity [8]: Active; Activity [1]: 88.8%; Activity [2]: Active; Activity [3]: 67%; inhibition [9]: Active; inhibition [4]: 87.5%; Activity [10]: Active; Activity [11]: Active; Activity [12]: Active; Activity [13]: Active; Activity [14]: Active; inhibition [15]: Active
25 | COc1cc(/C=C/c2ccc(NCc3cc([N+](=O)[O-])ccc3O)cc2)cc(OC)c1 | 46.5% | 2.51 equiv |  | 
